# Test results reported in ChEMBL document CHEMBL1145636, “Discovery of a novel and potent series of thieno[3,2-b]pyridine-based inhibitors of c-Met and VEGFR2 tyrosine kinases” (Bioorg Med Chem Lett, 2008).
# pIC50: −log10 of the molar value.
# Experiments:
# [1] = target: T1, Vascular endothelial growth factor receptor 2 (Homo sapiens, UniProt P35968); experiment: Inhibition of GST tagged VEGFR2 expressed in Sf9 cells
# Method in brief: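 GST-fused VEGFR2 catalytic domain, baculovirus-expressed in Sf9 cells (MOI 0.1), glutathione-agarose purified; 5 nM enzyme preincubated with inhibitor and Mg-ATP on ice 4 min, then reacted on immobilized poly(Glu4,Tyr) at 30 °C for 10 min in 60 mM Hepes pH 7.5, MgCl2/MnCl2; ATP 0.6 (2× Km); Eu anti-phosphotyrosine TR-fluorescence; seven concentrations in triplicate, four-parameter IC50 fit.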
# [2] = target: T2, Hepatocyte growth factor receptor (Homo sapiens, UniProt P08581); experiment: Inhibition of GST tagged c-Met expressed in High Five cells
# Target sequence in this assay (P08581 whole entry, the tested form may be a part): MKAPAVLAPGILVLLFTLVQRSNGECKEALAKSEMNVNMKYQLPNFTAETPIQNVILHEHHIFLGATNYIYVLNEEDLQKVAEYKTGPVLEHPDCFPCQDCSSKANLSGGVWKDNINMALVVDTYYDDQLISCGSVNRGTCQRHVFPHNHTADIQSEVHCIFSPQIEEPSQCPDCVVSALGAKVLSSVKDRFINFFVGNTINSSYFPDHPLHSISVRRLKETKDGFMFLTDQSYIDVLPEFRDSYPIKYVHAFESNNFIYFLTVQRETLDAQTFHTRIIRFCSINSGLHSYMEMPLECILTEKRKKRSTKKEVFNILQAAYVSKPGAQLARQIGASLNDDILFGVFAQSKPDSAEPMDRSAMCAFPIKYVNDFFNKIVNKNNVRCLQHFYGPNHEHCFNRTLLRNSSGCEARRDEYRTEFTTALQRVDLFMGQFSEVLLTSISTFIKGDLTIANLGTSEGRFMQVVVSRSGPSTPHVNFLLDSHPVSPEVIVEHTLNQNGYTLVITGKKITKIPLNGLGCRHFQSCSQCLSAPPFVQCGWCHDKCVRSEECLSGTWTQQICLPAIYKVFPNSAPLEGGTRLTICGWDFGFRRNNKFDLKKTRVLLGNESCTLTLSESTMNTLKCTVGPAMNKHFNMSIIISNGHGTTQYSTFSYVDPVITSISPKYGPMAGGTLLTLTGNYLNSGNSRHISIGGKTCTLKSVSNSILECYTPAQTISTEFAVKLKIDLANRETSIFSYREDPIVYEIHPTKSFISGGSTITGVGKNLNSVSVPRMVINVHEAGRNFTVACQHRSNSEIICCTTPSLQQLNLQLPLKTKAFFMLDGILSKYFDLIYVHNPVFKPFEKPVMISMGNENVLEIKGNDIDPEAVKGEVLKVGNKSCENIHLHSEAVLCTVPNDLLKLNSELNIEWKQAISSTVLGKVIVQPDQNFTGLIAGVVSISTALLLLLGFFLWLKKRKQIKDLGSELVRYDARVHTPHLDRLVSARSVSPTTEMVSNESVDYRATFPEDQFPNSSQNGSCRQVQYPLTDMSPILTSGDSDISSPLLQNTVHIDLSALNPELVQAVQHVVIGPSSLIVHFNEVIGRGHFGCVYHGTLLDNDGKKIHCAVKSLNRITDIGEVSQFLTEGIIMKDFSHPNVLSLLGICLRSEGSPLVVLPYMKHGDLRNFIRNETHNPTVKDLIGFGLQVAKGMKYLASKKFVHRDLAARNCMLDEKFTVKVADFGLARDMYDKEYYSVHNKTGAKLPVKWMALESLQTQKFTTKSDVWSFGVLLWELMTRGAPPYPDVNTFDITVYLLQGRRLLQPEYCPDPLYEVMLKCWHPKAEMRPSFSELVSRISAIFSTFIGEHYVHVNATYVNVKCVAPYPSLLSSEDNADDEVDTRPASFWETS
# [3] = target: T2, Hepatocyte growth factor receptor; experiment: Inhibition of TPR-Met fusion protein assessed as Y1230-34-35 phosphorylation
# Target sequence in this assay (P08581 25-1390 limits assumed): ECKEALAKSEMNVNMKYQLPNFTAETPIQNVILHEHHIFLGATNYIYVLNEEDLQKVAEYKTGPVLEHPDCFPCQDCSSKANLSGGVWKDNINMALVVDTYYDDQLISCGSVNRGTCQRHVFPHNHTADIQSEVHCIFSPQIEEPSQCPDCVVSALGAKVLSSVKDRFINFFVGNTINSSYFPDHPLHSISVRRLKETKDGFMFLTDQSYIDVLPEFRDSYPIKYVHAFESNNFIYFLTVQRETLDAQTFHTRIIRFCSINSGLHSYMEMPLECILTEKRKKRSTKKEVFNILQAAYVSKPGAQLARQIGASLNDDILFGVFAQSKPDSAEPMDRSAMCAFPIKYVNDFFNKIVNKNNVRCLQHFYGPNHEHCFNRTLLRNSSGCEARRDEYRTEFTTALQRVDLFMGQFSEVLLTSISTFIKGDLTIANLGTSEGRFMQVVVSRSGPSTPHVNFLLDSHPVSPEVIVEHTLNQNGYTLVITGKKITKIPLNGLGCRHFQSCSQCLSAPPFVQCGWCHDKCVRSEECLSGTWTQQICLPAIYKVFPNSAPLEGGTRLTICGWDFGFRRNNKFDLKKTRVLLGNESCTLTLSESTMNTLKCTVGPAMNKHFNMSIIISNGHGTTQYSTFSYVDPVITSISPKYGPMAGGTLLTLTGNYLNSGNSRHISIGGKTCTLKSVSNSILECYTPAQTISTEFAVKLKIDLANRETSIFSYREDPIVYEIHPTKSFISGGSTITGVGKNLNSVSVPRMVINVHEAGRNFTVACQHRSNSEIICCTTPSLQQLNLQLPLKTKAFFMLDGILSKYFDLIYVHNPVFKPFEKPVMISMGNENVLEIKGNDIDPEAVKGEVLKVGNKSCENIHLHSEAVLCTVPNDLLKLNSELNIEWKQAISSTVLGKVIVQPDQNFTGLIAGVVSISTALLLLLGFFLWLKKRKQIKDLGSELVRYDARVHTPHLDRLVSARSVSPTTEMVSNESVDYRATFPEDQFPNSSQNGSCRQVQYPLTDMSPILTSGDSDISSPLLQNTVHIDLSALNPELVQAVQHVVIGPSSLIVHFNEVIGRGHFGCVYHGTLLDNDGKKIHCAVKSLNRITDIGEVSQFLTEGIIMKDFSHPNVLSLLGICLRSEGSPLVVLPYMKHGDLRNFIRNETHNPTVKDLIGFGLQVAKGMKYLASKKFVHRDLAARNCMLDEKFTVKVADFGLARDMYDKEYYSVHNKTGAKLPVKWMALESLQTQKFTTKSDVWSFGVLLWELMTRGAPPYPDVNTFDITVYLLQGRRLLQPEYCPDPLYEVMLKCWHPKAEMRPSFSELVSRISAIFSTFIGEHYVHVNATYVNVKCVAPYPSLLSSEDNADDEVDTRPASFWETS
# COLO 205 = experiment: Antitumor activity in human Colo205 cells xenografted mouse assessed as tumor growth inhibition at 20 mg/kg, po once daily after 16 days; format: functional; conditions: COLO 205, 384 h, read-out: TGI
# Method in brief: (§1)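 Human tumor xenografts in mice; test agent given orally at 20 mg/kg once daily; efficacy expressed as percent tumor growth inhibition.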
# DU-145 = experiment: Antitumor activity in human DU145 cells xenografted mouse assessed as tumor growth inhibition at 20 mg/kg, po once daily after 11 days; format: functional; conditions: DU-145, 264 h, read-out: TGI; method in brief: as §1
# [4] = Tmax in Sprague-Dawley rat at 5 mg/kg, po; format: ADME, organism-based; design: dose 5 mg/kg, route oral; conditions: in vivo
# [5] = Cmax in Beagle dog at 5 mg/kg, po; format: ADME, organism-based, Canis lupus familiaris; design: dose 5 mg/kg, route oral; conditions: in vivo
# Canis familiaris [6] = experiment: Oral bioavailability in Beagle dog at 5 mg/kg; format: ADME, organism-based, Canis lupus familiaris; conditions: in vivo
# [7] = Half life in Beagle dog at 0.8 mg/kg, iv; format: ADME, organism-based, Canis lupus familiaris; design: dose 0.8 mg/kg, route intravenous; conditions: in vivo
# [8] = target: High affinity nerve growth factor receptor (Homo sapiens) (UniProt P04629); experiment: Inhibition of TrkA at 100 nM
# Chain of High affinity nerve growth factor receptor (Homo sapiens) (P04629 33-796 limits assumed): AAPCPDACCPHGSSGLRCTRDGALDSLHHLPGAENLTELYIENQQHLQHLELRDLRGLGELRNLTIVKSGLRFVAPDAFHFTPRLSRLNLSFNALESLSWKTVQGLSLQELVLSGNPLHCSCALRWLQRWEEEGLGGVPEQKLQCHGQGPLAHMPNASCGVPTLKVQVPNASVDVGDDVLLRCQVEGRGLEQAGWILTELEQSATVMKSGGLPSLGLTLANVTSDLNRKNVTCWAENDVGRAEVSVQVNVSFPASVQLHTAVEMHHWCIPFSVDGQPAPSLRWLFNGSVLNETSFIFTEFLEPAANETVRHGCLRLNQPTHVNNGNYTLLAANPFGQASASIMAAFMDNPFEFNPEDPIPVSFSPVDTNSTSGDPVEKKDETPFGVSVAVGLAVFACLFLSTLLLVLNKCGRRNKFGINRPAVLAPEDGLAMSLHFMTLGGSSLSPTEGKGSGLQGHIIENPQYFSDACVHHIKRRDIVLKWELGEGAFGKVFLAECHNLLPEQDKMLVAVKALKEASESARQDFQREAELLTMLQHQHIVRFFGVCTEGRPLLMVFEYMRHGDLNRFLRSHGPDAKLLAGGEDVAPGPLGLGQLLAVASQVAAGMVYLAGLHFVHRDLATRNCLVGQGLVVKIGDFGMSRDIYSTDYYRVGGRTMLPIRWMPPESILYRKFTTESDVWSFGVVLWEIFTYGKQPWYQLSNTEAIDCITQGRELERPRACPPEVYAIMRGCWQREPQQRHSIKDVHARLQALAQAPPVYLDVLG
# Method in brief: (§2)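 Radiometric protein kinase assays run through an outsourced kinase selectivity screening service; test agent at 100 nM, percent inhibition of each enzyme reported.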
# Cytochrome P450 3A4 = Cytochrome P450 3A4 (Homo sapiens, UniProt P08684); experiment: Inhibition of CYP3A4 at 10 uM; format: ADME
# MKN-45 = experiment: Antitumor activity in human MKN45 cells xenografted mouse assessed as tumor growth inhibition at 20 mg/kg, po once daily after 13 days; format: functional; conditions: MKN-45, 312 h, read-out: TGI; method in brief: as §1
# [9] = target: Inhibitor of nuclear factor kappa-B kinase subunit beta (Homo sapiens) (UniProt O14920); experiment: Inhibition of IKK-beta at 100 nM; method in brief: as §2
# [10] = target: Angiopoietin-1 receptor (Homo sapiens) (UniProt Q02763); experiment: Inhibition of Tie2 at 100 nM; method in brief: as §2
# [11] = target: Glycogen synthase kinase-3 beta (Homo sapiens) (UniProt P49841); experiment: Inhibition of GSK3-beta at 100 nM; method in brief: as §2
# [12] = target: Vascular endothelial growth factor receptor 3 (Homo sapiens) (UniProt P35916); experiment: Inhibition of VEGFR3 at 100 nM; method in brief: as §2
# Canis familiaris [13] = experiment: AUC in Beagle dog at 5 mg/kg, po; format: ADME, organism-based, Canis lupus familiaris, Plasma; design: dose 5 mg/kg, route oral; conditions: in vivo
# [14] = target: Tyrosine-protein kinase JAK2 (Homo sapiens) (UniProt O60674); experiment: Inhibition of JAK2 at 100 nM; method in brief: as §2
# [15] = Inhibition of JNK1-alpha-1 at 100 nM; method in brief: as §2
# [16] = Solubility of compound; format: physicochemical
# HCT-116 = experiment: Antitumor activity in human HCT116 cells xenografted mouse assessed as tumor growth inhibition at 20 mg/kg, po once daily after 14 days; format: functional; conditions: HCT-116, 336 h, read-out: TGI; method in brief: as §1
# [17] = Tmax in Beagle dog at 5 mg/kg, po; format: ADME, organism-based, Canis lupus familiaris; design: dose 5 mg/kg, route oral; conditions: in vivo
# [18] = Volume of distribution at steady state in Beagle dog at 0.8 mg/kg, iv or 5 mg/kg, po; format: ADME, organism-based, Canis lupus familiaris; conditions: in vivo, read-out: Vdss
# [19] = Oral bioavailability in Sprague-Dawley rat at 5 mg/kg; format: ADME, organism-based; conditions: in vivo
# Method in brief: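 An iv reference arm received 2.5 mg/kg (four animals) in DMSO. Plasma was analysed by HPLC-triple-quadrupole MS, and %F was derived from po versus iv exposure.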
# [20] = Half life in Sprague-Dawley rat at 2.5 mg/kg, iv; format: ADME, organism-based; design: dose 2.5 mg/kg, route intravenous; conditions: in vivo
# Method in brief: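 Female Sprague–Dawley rats were given a single iv dose of 2.5 mg/kg (four animals) in DMSO. The test material had >95% chromatographic purity. Plasma was analysed by HPLC with triple-quadrupole MS, and PK parameters were calculated from the concentration–time data.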
# [21] = target: Macrophage-stimulating protein receptor (Homo sapiens) (UniProt Q04912); experiment: Inhibition of Ron at 100 nM; method in brief: as §2
# HOS-TE85 = experiment: Antitumor activity in human MNNGHOS cells xenografted mouse assessed as tumor growth inhibition at 20 mg/kg, po once daily after 26 days; format: functional; conditions: HOS-TE85, 624 h, read-out: TGI; method in brief: as §1
# [22] = target: Receptor-type tyrosine-protein kinase FLT3 (Homo sapiens) (UniProt P36888); experiment: Inhibition of Flt3 at 100 nM; method in brief: as §2
# [23] = target: Mast/stem cell growth factor receptor Kit (Homo sapiens) (UniProt P10721); experiment: Inhibition of c-Kit at 100 nM; method in brief: as §2
# Canis familiaris [24] = experiment: Clearance in Beagle dog at 0.8 mg/kg, iv or 5 mg/kg, po; format: ADME, organism-based, Canis lupus familiaris; conditions: in vivo
# [25] = target: Vascular endothelial growth factor receptor 1 (Homo sapiens) (UniProt P17948); experiment: Inhibition of VEGFR1 at 100 nM; method in brief: as §2
# [26] = target: Epidermal growth factor receptor (Homo sapiens) (UniProt P00533); experiment: Inhibition of EGFR at 100 nM; method in brief: as §2
# [27] = Cmax in Sprague-Dawley rat at 5 mg/kg, po; format: ADME, organism-based; design: dose 5 mg/kg, route oral; conditions: in vivo
# [28] = target: Serine/threonine-protein kinase Chk1 (Homo sapiens) (UniProt O14757); experiment: Inhibition of CHK1 at 100 nM; method in brief: as §2
# [29] = target: Insulin-like growth factor 1 receptor (Homo sapiens) (UniProt P08069); experiment: Inhibition of IGF1R at 100 nM; method in brief: as §2
# [30] = Clearance in Sprague-Dawley rat; format: ADME, organism-based; conditions: in vivo
# [31] = Volume of distribution at steady state in Sprague-Dawley rat; format: ADME, organism-based; conditions: in vivo, read-out: Vdss
# [32] = target: T1, Vascular endothelial growth factor receptor 2; experiment: Inhibition of human VEGFR2-dependent ERK phosphorylation in HUVEC; format: cell-based
# [33] = AUC in Sprague-Dawley rat at 5 mg/kg, po; format: ADME, organism-based; design: dose 5 mg/kg, route oral; conditions: plasma
# [34] = target: Tyrosine-protein kinase ABL1 (Homo sapiens) (UniProt P00519); experiment: Inhibition of Abl at 100 nM; method in brief: as §2
# T1 sequence (P35968 whole entry, the tested form may be a part): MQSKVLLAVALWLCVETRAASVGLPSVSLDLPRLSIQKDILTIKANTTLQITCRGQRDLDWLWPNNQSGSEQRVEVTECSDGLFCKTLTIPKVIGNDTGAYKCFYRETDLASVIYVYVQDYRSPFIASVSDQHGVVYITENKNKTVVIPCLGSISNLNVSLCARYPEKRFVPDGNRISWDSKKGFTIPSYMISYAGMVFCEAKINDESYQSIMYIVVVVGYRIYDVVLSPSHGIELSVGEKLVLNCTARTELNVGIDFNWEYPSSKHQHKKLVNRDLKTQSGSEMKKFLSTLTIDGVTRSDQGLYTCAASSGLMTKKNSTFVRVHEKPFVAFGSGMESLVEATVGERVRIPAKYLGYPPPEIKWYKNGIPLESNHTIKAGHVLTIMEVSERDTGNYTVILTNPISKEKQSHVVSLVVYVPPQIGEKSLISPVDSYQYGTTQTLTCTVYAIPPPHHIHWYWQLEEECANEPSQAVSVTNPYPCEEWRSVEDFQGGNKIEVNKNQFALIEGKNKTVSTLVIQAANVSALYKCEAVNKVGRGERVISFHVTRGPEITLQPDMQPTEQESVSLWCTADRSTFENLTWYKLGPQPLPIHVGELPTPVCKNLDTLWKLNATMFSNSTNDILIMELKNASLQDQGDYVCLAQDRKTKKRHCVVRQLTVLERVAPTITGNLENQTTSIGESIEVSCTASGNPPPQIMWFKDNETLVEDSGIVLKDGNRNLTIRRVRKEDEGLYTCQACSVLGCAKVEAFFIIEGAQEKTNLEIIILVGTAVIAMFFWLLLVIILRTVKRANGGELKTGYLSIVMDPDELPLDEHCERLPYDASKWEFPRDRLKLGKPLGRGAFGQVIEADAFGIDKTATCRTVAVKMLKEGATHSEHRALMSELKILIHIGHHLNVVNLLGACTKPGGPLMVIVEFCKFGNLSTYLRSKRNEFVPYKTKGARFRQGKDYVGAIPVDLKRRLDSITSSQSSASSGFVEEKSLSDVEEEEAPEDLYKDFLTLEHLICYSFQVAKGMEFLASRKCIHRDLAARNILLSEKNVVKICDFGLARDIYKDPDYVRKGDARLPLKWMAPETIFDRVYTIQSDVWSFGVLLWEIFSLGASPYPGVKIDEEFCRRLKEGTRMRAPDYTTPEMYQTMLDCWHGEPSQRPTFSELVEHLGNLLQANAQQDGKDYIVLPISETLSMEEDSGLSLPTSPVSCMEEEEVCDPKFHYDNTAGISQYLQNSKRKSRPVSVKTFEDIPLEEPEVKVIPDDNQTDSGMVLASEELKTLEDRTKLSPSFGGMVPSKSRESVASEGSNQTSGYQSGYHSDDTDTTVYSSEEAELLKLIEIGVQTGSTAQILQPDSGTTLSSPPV
smiles,measurement,setting,value
COc1cc2nccc(Oc3ccc(NC(=S)NC(=O)Cc4ccccc4)cc3F)c2cc1OC,pIC50,[1],7.49
O=C(Cc1ccccc1)NC(=S)Nc1ccc(Oc2ccnc3cc(-c4nccs4)sc23)c(F)c1,pIC50,[2],7.19
same,pIC50,[1],7.77
same,pIC50,[3],7.55
Cn1cnc(-c2cc3nccc(Oc4ccc(NC(=S)NC(=O)Cc5ccccc5)cc4F)c3s2)c1,inhibition in vivo at 20 mg/kg,COLO 205,41%
same,inhibition in vivo at 20 mg/kg,DU-145,57%
same,Tmax,[4],3.5 h
same,Cmax,[5],210 nM
same,F,Canis familiaris [6],42%
same,half-life,[7],5.8 h
same,inhibition,[8],99%
same,Inhibition,Cytochrome P450 3A4,Not Active
same,inhibition in vivo at 20 mg/kg,MKN-45,94%
same,inhibition,[9],< 5%
same,inhibition,[10],81%
same,inhibition,[11],< 5%
same,inhibition,[12],100%
same,AUC,Canis familiaris [13],0.74 µM·h
same,inhibition,[14],< 5%
same,inhibition,[15],< 5%
same,solubility,[16],30 µg/mL
same,inhibition in vivo at 20 mg/kg,HCT-116,41%
same,Tmax,[17],1.1 h
same,Vd,[18],1.5 L/kg
same,bioavailability,[19],12%
same,pIC50,[1],8.00
same,half-life,[20],1.2 h
same,inhibition,[21],80%
same,inhibition in vivo at 20 mg/kg,HOS-TE85,61%
same,inhibition,[22],96%
same,inhibition,[23],92%
same,CL,Canis familiaris [24],18.3 mL/min/kg
same,inhibition,[25],91%
same,inhibition,[26],< 5%
same,Cmax,[27],140 nM
same,inhibition,[28],< 5%
same,inhibition,[29],< 5%
same,clearance,[30],5.5 mL/min/kg
same,Vd,[31],0.25 L/kg
same,pIC50,[32],7.52
same,AUC,[33],0.74 µM·h
same,pIC50,[3],7.92
same,inhibition,[34],91%
CN(C)C(=O)c1cc2nccc(Oc3ccc(NC(=S)NC(=O)Cc4ccccc4)cc3F)c2s1,pIC50,[1],7.72
Cn1ccnc1-c1cc2nccc(Oc3ccc(NC(=S)NC(=O)Cc4ccccc4)cc3F)c2s1,solubility,[16],1.7 µg/mL
same,pIC50,[1],8.00
Cn1cccc1-c1cc2nccc(Oc3ccc(NC(=S)NC(=O)Cc4ccccc4)cc3F)c2s1,pIC50,[2],7.31
same,pIC50,[1],7.51
same,pIC50,[3],6.97
O=C(Cc1ccccc1)NC(=S)Nc1ccc(Oc2ccnc3cc(-c4cccs4)sc23)c(F)c1,pIC50,[1],7.49
CSc1cc2nccc(Oc3ccc(NC(=S)NC(=O)Cc4ccccc4)cc3F)c2s1,pIC50,[1],6.46
Cn1cc(-c2cc3nccc(Oc4ccc(NC(=S)NC(=O)Cc5ccccc5)cc4F)c3s2)cn1,pIC50,[2],7.62
same,pIC50,[1],7.60
CNC(=O)c1cc2nccc(Oc3ccc(NC(=S)NC(=O)Cc4ccccc4)cc3F)c2s1,pIC50,[1],6.88
O=C(Cc1ccccc1)NC(=S)Nc1ccc(Oc2ccnc3cc(-c4ncccn4)sc23)c(F)c1,pIC50,[1],7.03
O=C(Cc1ccccc1)NC(=S)Nc1ccc(Oc2ccnc3cc(-c4cccnc4)sc23)c(F)c1,pIC50,[1],6.95
Cn1ncnc1-c1cc2nccc(Oc3ccc(NC(=S)NC(=O)Cc4ccccc4)cc3F)c2s1,pIC50,[2],7.16
same,pIC50,[1],7.55
same,pIC50,[3],7.70
CCn1cnc(-c2cc3nccc(Oc4ccc(NC(=S)NC(=O)Cc5ccccc5)cc4F)c3s2)c1,pIC50,[2],7.28
same,pIC50,[1],7.96
same,pIC50,[3],7.66
O=C(Cc1ccccc1)NC(=S)Nc1ccc(Oc2ccnc3cc(-c4cncnc4)sc23)c(F)c1,pIC50,[2],7.20
same,pIC50,[1],6.76
same,pIC50,[3],5.30
CN1CCN(C(=O)c2cc3nccc(Oc4ccc(NC(=S)NC(=O)Cc5ccccc5)cc4F)c3s2)CC1,pIC50,[2],6.71
same,pIC50,[1],6.46
O=C(Cc1ccccc1)NC(=S)Nc1ccc(Oc2ccnc3cc(-c4ccoc4)sc23)c(F)c1,pIC50,[2],7.13
same,pIC50,[1],6.23
CC(O)c1cc2nccc(Oc3ccc(NC(=S)NC(=O)Cc4ccccc4)cc3F)c2s1 (configuration not stated),pIC50,[1],6.25
COC(=O)c1cc2nccc(Oc3ccc(NC(=S)NC(=O)Cc4ccccc4)cc3F)c2s1,pIC50,[1],7.05
O=C(Cc1ccccc1)NC(=S)Nc1ccc(Oc2ccnc3ccsc23)c(F)c1,pIC50,[1],5.95
O=C(Cc1ccccc1)NC(=S)Nc1ccc(Oc2ccnc3cc(C(=O)c4ccco4)sc23)c(F)c1,pIC50,[2],6.89
same,pIC50,[1],6.90
O=C(Cc1ccccc1)NC(=S)Nc1ccc(Oc2ccnc3cc(C(=O)N4CCOCC4)sc23)c(F)c1,pIC50,[2],6.90
same,pIC50,[1],6.54
O=C(Cc1ccccc1)NC(=S)Nc1ccc(Oc2ccnc3cc(C(=O)N4CCCC4)sc23)c(F)c1,pIC50,[2],7.27
same,pIC50,[1],8.05
CCn1ccnc1-c1cc2nccc(Oc3ccc(NC(=S)NC(=O)Cc4ccccc4)cc3F)c2s1,pIC50,[2],6.97
same,pIC50,[1],7.60
same,pIC50,[3],7.46
O=C(Cc1ccccc1)NC(=S)Nc1ccc(Oc2ccnc3cc(-c4ccccn4)sc23)c(F)c1,pIC50,[1],7.77
O=C(Cc1ccccc1)NC(=S)Nc1ccc(Oc2ccnc3cc(-c4nncs4)sc23)c(F)c1,pIC50,[2],7.22
same,pIC50,[1],6.84
NC(=O)c1cc2nccc(Oc3ccc(NC(=S)NC(=O)Cc4ccccc4)cc3F)c2s1,pIC50,[1],6.89
CCN(CC)C(=O)c1cc2nccc(Oc3ccc(NC(=S)NC(=O)Cc4ccccc4)cc3F)c2s1,pIC50,[2],6.94
same,pIC50,[1],6.41
